What all share (assay type): functional
The test system of assay [1] is Candida albicans. The assay can be described thus: Antifungal activity against Candida albicans SC5314 by micro-broth dilution method. A digest of the protocol:
(§1)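 MIC80 determined by broth microdilution following NCCLS methods. C. albicans SC5314 and Y0109 and C. neoformans BLS108 served as quality-control strains and were included in every assay. Fluconazole, itraconazole, voriconazole and amphotericin B were run as positive controls.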

Assay [2] concerns Candida albicans. As to the kind of experiment: Antifungal activity against Candida albicans Y0109 by micro-broth dilution method. A digest of the protocol: as §1
For the next assay, the system named is Candida tropicalis. As to the kind of experiment: Antifungal activity against Candida tropicalis by micro-broth dilution method. The procedure, abridged: as §1
For the next assay, the system named is Candida parapsilosis. As to the kind of experiment: Antifungal activity against Candida parapsilosis by micro-broth dilution method. To be noted: Lodderomyces parapsilosis. The procedure, abridged: as §1
For the next assay, the system named is Kluyveromyces marxianus. As to the kind of experiment: Antifungal activity against Candida kefyr by micro-broth dilution method.
The test system of the next assay is Cryptococcus neoformans. The assay can be described thus: Antifungal activity against Cryptococcus neoformans BLS108 by micro-broth dilution method. The procedure, abridged:
as §1

A further assay has as its system Trichophyton rubrum. The assay can be described thus: Antifungal activity against Trichophyton rubrum by micro-broth dilution method. The procedure, abridged:
as §1

Another assay relates to Aspergillus fumigatus. As to the kind of experiment: Antifungal activity against Aspergillus fumigatus by micro-broth dilution method. The procedure, abridged: as §1

Values after ≈ are worked out from the molar mass of the structure shown. Bounds are passed on as bounds.

With `O=C(/C=C/c1cccc([N+](=O)[O-])c1)Nc1ccc(-n2cnn(CC(O)(Cn3cncn3)c3ccc(F)cc3F)c2=O)cc1` (single isomer, unassigned), the MIC80 with Candida albicans [1] is 0.00024 µg/mL (≈ 0.000408 µM); in the assay with Candida albicans [2] it was 0.00024 µg/mL (≈ 0.000408 µM); in the assay on Candida tropicalis it was 0.25 µg/mL (≈ 0.425 µM); against Candida parapsilosis, 0.0039 µg/mL (≈ 0.00663 µM); against Kluyveromyces marxianus it was 16 µg/mL (≈ 27.2 µM); with Cryptococcus neoformans it was > 64 µg/mL. For the same compound, the MIC80 against Trichophyton rubrum is 64 µg/mL (≈ 109 µM); in the assay on Aspergillus fumigatus, > 64 µg/mL.

Turning to `COc1ccc(/C=C/C(=O)Nc2ccc(-n3cnn(CC(O)(Cn4cncn4)c4ccc(F)cc4F)c3=O)cc2)cc1` (single isomer, unassigned), the MIC80 is 4 µg/mL (≈ 6.97 µM) with Candida albicans [1]; > 64 µg/mL in the assay on Candida albicans [2]; > 64 µg/mL against Candida tropicalis; > 64 µg/mL against Candida parapsilosis; > 64 µg/mL against Kluyveromyces marxianus; > 64 µg/mL against Cryptococcus neoformans. Also, the MIC80 in the assay with Trichophyton rubrum and with Aspergillus fumigatus was > 64 µg/mL throughout.

Consider `Cc1ccc(C(=O)Nc2ccc(-n3cnn(CC(O)(Cn4cncn4)c4ccc(F)cc4F)c3=O)cc2)cc1` (single isomer, unassigned), for which the MIC80 with Candida albicans [1] was 0.0625 µg/mL (≈ 0.118 µM); in the assay with Candida albicans [2], 0.0625 µg/mL (≈ 0.118 µM); in the assay with Candida tropicalis, 1 µg/mL (≈ 1.88 µM); with Candida parapsilosis, 0.25 µg/mL (≈ 0.47 µM); in the assay with Kluyveromyces marxianus, 16 µg/mL (≈ 30.1 µM); against Cryptococcus neoformans it was > 64 µg/mL. The MIC80 in the assay with Trichophyton rubrum and in the assay with Aspergillus fumigatus was > 64 µg/mL throughout.

For `C[C@@H]1[C@H](O)[C@@H](C)/C=C/C=C/C=C/C=C/C=C/C=C/C=C/[C@H](O[C@@H]2O[C@H](C)[C@@H](O)[C@H](N)[C@@H]2O)C[C@@H]2O[C@](O)(C[C@@H](O)C[C@@H](O)[C@H](O)CC[C@@H](O)C[C@@H](O)CC(=O)O[C@H]1C)C[C@H](O)[C@H]2C(=O)O` [AMPHOTERICIN B], the MIC80 is 0.25 µg/mL (≈ 0.271 µM) with Candida albicans [1]; 0.25 µg/mL (≈ 0.271 µM) in the assay with Candida albicans [2]; 1 µg/mL (≈ 1.08 µM) against Candida tropicalis; 0.25 µg/mL (≈ 0.271 µM) in the assay with Candida parapsilosis; 0.25 µg/mL (≈ 0.271 µM) against Kluyveromyces marxianus; 1 µg/mL (≈ 1.08 µM) against Cryptococcus neoformans. Moreover, the MIC80 stood at 4 µg/mL (≈ 4.33 µM) with Trichophyton rubrum and 1 µg/mL (≈ 1.08 µM) in the assay with Aspergillus fumigatus.

Regarding `Cc1ccc(C(=O)Nc2ccc(-n3cnn(CC(O)(Cn4cncn4)c4ccc(F)cc4F)c3=O)cc2)cc1C` (single isomer, unassigned), the MIC80 was 0.25 µg/mL (≈ 0.458 µM) in the assay with Candida albicans [1]; 0.25 µg/mL (≈ 0.458 µM) against Candida albicans [2]; 0.25 µg/mL (≈ 0.458 µM) against Candida tropicalis; 0.25 µg/mL (≈ 0.458 µM) with Candida parapsilosis; 4 µg/mL (≈ 7.33 µM) in the assay with Kluyveromyces marxianus; 64 µg/mL (≈ 117 µM) against Cryptococcus neoformans. The MIC80 in the assay on Trichophyton rubrum and in the assay with Aspergillus fumigatus was > 64 µg/mL each time.

For `Cc1cccc(C(=O)Nc2ccc(-n3cnn(CC(O)(Cn4cncn4)c4ccc(F)cc4F)c3=O)cc2)c1` (single isomer, unassigned), the MIC80 is 0.0625 µg/mL (≈ 0.118 µM) against Candida albicans [1]; 0.0625 µg/mL (≈ 0.118 µM) in the assay on Candida albicans [2]; 1 µg/mL (≈ 1.88 µM) in the assay with Candida tropicalis; 0.0625 µg/mL (≈ 0.118 µM) in the assay on Candida parapsilosis; > 64 µg/mL with Kluyveromyces marxianus; > 64 µg/mL against Cryptococcus neoformans. Moreover, the MIC80 against Trichophyton rubrum and in the assay with Aspergillus fumigatus was > 64 µg/mL in each case.

On to `O=C(Nc1ccc(-n2cnn(CC(O)(Cn3cncn3)c3ccc(F)cc3F)c2=O)cc1)c1ccccc1Br` (single isomer, unassigned), for which the MIC80 in the assay with Candida albicans [1] was 1 µg/mL (≈ 1.68 µM); in the assay on Candida albicans [2] it was 4 µg/mL (≈ 6.71 µM); against Candida tropicalis it was 4 µg/mL (≈ 6.71 µM); against Candida parapsilosis it was 1 µg/mL (≈ 1.68 µM); against Kluyveromyces marxianus, > 64 µg/mL; with Cryptococcus neoformans, 16 µg/mL (≈ 26.8 µM). The MIC80 in the assay on Trichophyton rubrum and against Aspergillus fumigatus was > 64 µg/mL throughout.

Consider `CC(C)(C)c1ccc(C(=O)Nc2ccc(-n3cnn(CC(O)(Cn4cncn4)c4ccc(F)cc4F)c3=O)cc2)cc1` (single isomer, unassigned), for which the MIC80 is 0.0625 µg/mL (≈ 0.109 µM) in the assay on Candida albicans [1]; 1 µg/mL (≈ 1.74 µM) against Candida albicans [2]; 0.25 µg/mL (≈ 0.436 µM) against Candida tropicalis; 0.0625 µg/mL (≈ 0.109 µM) in the assay on Candida parapsilosis; > 64 µg/mL in the assay on Kluyveromyces marxianus; 64 µg/mL (≈ 112 µM) against Cryptococcus neoformans. Besides, the MIC80 against Trichophyton rubrum was 4 µg/mL (≈ 6.97 µM); against Aspergillus fumigatus, > 64 µg/mL.

Consider `CCCCCc1ccc(C(=O)Nc2ccc(-n3cnn(CC(O)(Cn4cncn4)c4ccc(F)cc4F)c3=O)cc2)cc1` (single isomer, unassigned), for which the MIC80 against Candida albicans [1] is 4 µg/mL (≈ 6.81 µM); with Candida albicans [2], > 64 µg/mL; with Candida tropicalis, > 64 µg/mL; against Candida parapsilosis, > 64 µg/mL; in the assay with Kluyveromyces marxianus, > 64 µg/mL; against Cryptococcus neoformans, > 64 µg/mL. Besides, the MIC80 with Trichophyton rubrum and with Aspergillus fumigatus was > 64 µg/mL throughout.

On to `O=C(Nc1ccc(-n2cnn(CC(O)(Cn3cncn3)c3ccc(F)cc3F)c2=O)cc1)c1ccc(F)cc1` (single isomer, unassigned), for which the MIC80 in the assay with Candida albicans [1] stood at 0.0625 µg/mL (≈ 0.117 µM); against Candida albicans [2], 1 µg/mL (≈ 1.87 µM); with Candida tropicalis, 0.0625 µg/mL (≈ 0.117 µM); in the assay with Candida parapsilosis, 0.0625 µg/mL (≈ 0.117 µM); against Kluyveromyces marxianus, 4 µg/mL (≈ 7.47 µM); in the assay with Cryptococcus neoformans, 64 µg/mL (≈ 120 µM). Besides, the MIC80 is 16 µg/mL (≈ 29.9 µM) in the assay with Trichophyton rubrum and > 64 µg/mL in the assay on Aspergillus fumigatus.

The record behind these values is ChEMBL document CHEMBL1806394, “Synthesis, in vitro evaluation and molecular docking studies of new triazole derivatives as antifungal agents” (2011).
